Experimental findings from ChEMBL document CHEMBL1143828, “A new Aspergillus fumigatus resistance mechanism conferring in vitro cross-resistance to azole antifungals involves a combination of cyp51A alterations” (2007) are described below.

In brackets after ≈: the same amount, converted by molar mass. Some results are limits rather than exact numbers.

Common to all, as to assay type: functional
In assay [1] the test system is Aspergillus fumigatus. The assay can be described thus: Antifungal activity against azole-resistant Aspergillus fumigatus V13/03-CM3272 isolate from patient with X-linked chronic granulomatous disease by broth microdilution susceptibility test. In outline:
(§1)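 Broth microdilution per CLSI M38-A with modifications; agents tested: itraconazole, voriconazole, ravuconazole, posaconazole, amphotericin B. Clinical isolates stored as conidia in sterile distilled water, grown at 37°C on potato dextrose agar. Each strain tested at least three times on different days. Quality controls: A. flavus ATCC 204304 and A. fumigatus ATCC 204305.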

Assay [2] relates to Aspergillus fumigatus. Description: Antifungal activity against azole-resistant Aspergillus fumigatus V49/09-CM4023 isolate from patient with chronic obstructive pulmonary disease by broth microdilution susceptibility test. In outline: as §1
Assay [3] concerns Aspergillus fumigatus. The assay can be described thus: Antifungal activity against azole-resistant Aspergillus fumigatus V49/77-CM4050 isolate from patient with acute myeloid leukemia by broth microdilution susceptibility test. In outline:
as §1

Assay [4] concerns Aspergillus fumigatus. Description: Antifungal activity against azole-resistant Aspergillus fumigatus M03/669-CM2627 isolate from patient by broth microdilution susceptibility test. In outline:
as §1

Assay [5] concerns Aspergillus fumigatus. The assay can be described thus: Antifungal activity against azole-resistant Aspergillus fumigatus V13/02-CM3271 isolate from patient with X-linked chronic granulomatous disease by broth microdilution susceptibility test. In outline:
as §1

In assay [6] the test system is Aspergillus fumigatus. Description: Antifungal activity against azole-resistant Aspergillus fumigatus V48/27-CM3936 isolate from patient with acute myeloid leukemia by broth microdilution susceptibility test. In outline: as §1
The test system of assay [7] is Aspergillus fumigatus. The assay can be described thus: Antifungal activity against azole-resistant Aspergillus fumigatus V45/07-CM3819 isolate from patient with chronic granulomatous disease by broth microdilution susceptibility test. In outline:
as §1

Assay [8] has as its system Aspergillus fumigatus. The assay can be described thus: Antifungal activity against azole-resistant Aspergillus fumigatus V41/26-CM3820 isolate from patient with pulmonary fibrosis by broth microdilution susceptibility test. In outline:
as §1

Assay [9] deals with Aspergillus fumigatus. The assay can be described thus: Antifungal activity against azole-resistant Aspergillus fumigatus V34/78-CM3279 isolate from patient with hyper-immunoglobulin E syndrome by broth microdilution susceptibility test. In outline:
as §1

Assay [10] deals with Aspergillus fumigatus. Description: Antifungal activity against azole-resistant Aspergillus fumigatus V34/77-CM3278 isolate from patient with hyper-immunoglobulin E syndrome by broth microdilution susceptibility test. In outline: as §1
Assay [11] concerns Aspergillus fumigatus. Description: Antifungal activity against azole-resistant Aspergillus fumigatus V34/76-CM3277 isolate from patient with hyper-immunoglobulin E syndrome by broth microdilution susceptibility test. In outline: as §1
Assay [12] concerns Aspergillus fumigatus. The assay can be described thus: Antifungal activity against azole-resistant Aspergillus fumigatus V34/75-CM3276 isolate from patient with hyper-immunoglobulin E syndrome by broth microdilution susceptibility test. In outline:
as §1

Assay [13] relates to Aspergillus fumigatus. Description: Antifungal activity against azole-resistant Aspergillus fumigatus V28/78-CM3275 isolate from patient with acute myeloid leukemia by broth microdilution susceptibility test. In outline:
as §1

Assay [14] deals with Aspergillus fumigatus. The assay can be described thus: Antifungal activity against azole-resistant Aspergillus fumigatus V27/28-CM3273 isolate from patient by broth microdilution susceptibility test. In outline: as §1

As for `CCC(C)n1ncn(-c2ccc(N3CCN(c4ccc(OCC5COC(Cn6cncn6)(c6ccc(Cl)cc6Cl)O5)cc4)CC3)cc2)c1=O` (stereo not given) [ITRACONAZOLE], the MIC in assay [1], in [2], in [3], in [4], in assay [5] and in assay [6] was > 8 µg/mL throughout. The minimal inhibitory concentration (MIC) in assay [7], in [8], in assay [9], in assay [10], in assay [11] and in [12] was > 8 µg/mL throughout. Also, the minimal inhibitory concentration (MIC) in [13] and in assay [14] was > 8 µg/mL in each case.
Turning to `C[C@@H]1[C@H](O)[C@@H](C)/C=C/C=C/C=C/C=C/C=C/C=C/C=C/[C@H](O[C@@H]2O[C@H](C)[C@@H](O)[C@H](N)[C@@H]2O)C[C@@H]2O[C@](O)(C[C@@H](O)C[C@@H](O)[C@H](O)CC[C@@H](O)C[C@@H](O)CC(=O)O[C@H]1C)C[C@H](O)[C@H]2C(=O)O` [AMPHOTERICIN B], the MIC in assay [1], in assay [2], in assay [3], in assay [4], in assay [5] and in assay [6] was 0.25 µg/mL (≈ 0.271 µM) throughout. Besides, the MIC in assay [7], in [8], in [9], in assay [10], in assay [11] and in assay [12] was 0.25 µg/mL (≈ 0.271 µM) in each case. Also, the MIC in assay [13] and in assay [14] was 0.25 µg/mL (≈ 0.271 µM) in each case.
In the case of `C[C@@H](c1nc(-c2ccc(C#N)cc2)cs1)[C@](O)(Cn1cncn1)c1ccc(F)cc1F` [RAVUCONAZOLE], the MIC in [1] is > 8 µg/mL; in assay [2], 8 µg/mL (≈ 18.3 µM); in [3], 4 µg/mL (≈ 9.14 µM); in assay [4], 4 µg/mL (≈ 9.14 µM); in [5], > 8 µg/mL; in [6], 8 µg/mL (≈ 18.3 µM). Besides, the MIC in assay [7] turned out to be 8 µg/mL (≈ 18.3 µM); in assay [8] it was 4 µg/mL (≈ 9.14 µM); in [9], 4 µg/mL (≈ 9.14 µM); in assay [10], 4 µg/mL (≈ 9.14 µM); in [11] it was 4 µg/mL (≈ 9.14 µM); in assay [12] it was 4 µg/mL (≈ 9.14 µM). The values for the MIC in assay [13] and in assay [14] were 8 µg/mL (≈ 18.3 µM) and 4 µg/mL (≈ 9.14 µM), respectively.
For `C[C@@H](c1ncncc1F)[C@](O)(Cn1cncn1)c1ccc(F)cc1F` [VORICONAZOLE], the minimum inhibitory concentration (MIC) in assay [1] came out at 2 µg/mL (≈ 5.73 µM); in assay [2], 4 µg/mL (≈ 11.5 µM); in [3], 4 µg/mL (≈ 11.5 µM); in assay [4], 4 µg/mL (≈ 11.5 µM); in [5], 2 µg/mL (≈ 5.73 µM); in assay [6], 4 µg/mL (≈ 11.5 µM). Moreover, the MIC was > 8 µg/mL in assay [7]; 4 µg/mL (≈ 11.5 µM) in [8]; 2 µg/mL (≈ 5.73 µM) in [9]; 2 µg/mL (≈ 5.73 µM) in assay [10]; 2 µg/mL (≈ 5.73 µM) in assay [11]; 4 µg/mL (≈ 11.5 µM) in assay [12]. In addition, the MIC in [13] and in assay [14] was 4 µg/mL (≈ 11.5 µM) in each case.
Consider `CC[C@@H]([C@H](C)O)n1ncn(-c2ccc(N3CCN(c4ccc(OC[C@@H]5CO[C@@](Cn6cncn6)(c6ccc(F)cc6F)C5)cc4)CC3)cc2)c1=O` [POSACONAZOLE], for which the MIC came out at 1 µg/mL (≈ 1.43 µM) in assay [1]; 4 µg/mL (≈ 5.71 µM) in assay [2]; 1 µg/mL (≈ 1.43 µM) in [3]; 0.5 µg/mL (≈ 0.713 µM) in [4]; 1 µg/mL (≈ 1.43 µM) in [5]; 4 µg/mL (≈ 5.71 µM) in assay [6]. The MIC in assay [7] was found to be 1 µg/mL (≈ 1.43 µM); in [8], 0.5 µg/mL (≈ 0.713 µM); in assay [9], 0.5 µg/mL (≈ 0.713 µM); in assay [10], 0.5 µg/mL (≈ 0.713 µM); in [11], 0.5 µg/mL (≈ 0.713 µM); in [12], 0.5 µg/mL (≈ 0.713 µM). The minimum inhibitory concentration (MIC) in assay [13] came out at 0.5 µg/mL (≈ 0.713 µM); in [14] it was 1 µg/mL (≈ 1.43 µM).
